# High-throughput results as filed in PubChem BioAssay.
# MC4R ag barr = agonists of human melanocortin 4 receptor (MC4R) beta-arrestin; P32245; U2OS MC4R beta-arrestin complementation, luminescence; percent of melanotan II response, DMSO zero; activation, % at 8.9 µM; hit rate 0.98% among 360,000; AID 540308;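 active means activation above a per-plate cutoff, the mean activation of sample wells on that plate plus 3 SD, cut at about 8% in these data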
# MC4R antag cAMP = blocks human MC4R cAMP signaling; P32245; MC4R-expressing cells, MTII-stimulated cAMP, LANCE TR-FRET; inhibition, % at 6.5 µM; hit rate 0.48% among 360,000;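 active means inhibition above its plate's cutoff, the mean of tested wells on that plate plus 3 SD, cut at about 29% in these data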
#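 Assay system: U2OS cells stably expressing human melanocortin 4 receptor (MC4R) / Dosing: 6.5 µM / Timing: compound 30 min, challenge 1 h, detection 1 h / Measured by: Eu-cAMP/anti-cAMP TR-FRET, emission 671 nm / Replicates: singlicate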
# NTR1 ag = activates human neurotensin receptor 1; NTR1-U2OS beta-arrestin-GFP spot imaging, agonist mode; activation, % at 20 µM; hit rate 0.17% among 330,000;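 active means activation at or above 40% of the spot to cytoplasm intensity ratio, with at least 20 cells analyzed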
# Granule exo inh = lytic granule exocytosis inhibition. TALL-104 LAMP-1 surface exposure, flow cytometry; cells stimulated with thapsigargin and PMA. inhibition, % at 10 µM. hit rate 0.66% among 360,000. AID 651702;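 active means inhibition above about 55%, limit read from the data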
# HGIII-sPLA2 inh = Blocks human group III sPLA2 activity. QFRET BODIPY PC-A2 liposome hydrolysis, fluorescence. inhibition, % at 12.2 µM. hit rate 0.56% among 370,000;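 active means inhibition above mean plus 3 SD of compounds lying within the high and low control bounds, cut at about 19% in these data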
# Target sequence (Q9NZ20 whole entry, looked up): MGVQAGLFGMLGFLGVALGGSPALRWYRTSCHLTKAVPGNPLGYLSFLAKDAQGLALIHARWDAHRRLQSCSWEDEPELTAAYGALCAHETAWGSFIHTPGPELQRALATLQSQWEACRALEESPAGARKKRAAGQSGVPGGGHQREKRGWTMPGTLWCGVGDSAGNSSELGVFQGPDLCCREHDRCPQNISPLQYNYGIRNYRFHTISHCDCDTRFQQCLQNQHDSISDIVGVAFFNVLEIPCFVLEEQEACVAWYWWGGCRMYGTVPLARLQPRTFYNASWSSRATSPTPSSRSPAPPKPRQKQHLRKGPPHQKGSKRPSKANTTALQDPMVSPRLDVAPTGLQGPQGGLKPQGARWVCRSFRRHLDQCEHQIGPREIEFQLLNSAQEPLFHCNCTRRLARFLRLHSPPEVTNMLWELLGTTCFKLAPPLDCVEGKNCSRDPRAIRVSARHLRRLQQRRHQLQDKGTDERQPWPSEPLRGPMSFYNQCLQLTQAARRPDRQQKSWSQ
# Bfl-1 A1 inh = inhibitors of the anti-apoptotic protein A1, read as caspase activation. MEF A1-2A-BIM cells, Caspase-Glo 3/7 luminescence, 3 h; percent of clofoctol response, vehicle zero. caspase activation, % (concentration not given with the values). hit rate 0.066% among 330,000. AID 2462;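 active means over half of replicate activation scores above 10%, or exactly half above 10 with the replicate mean above 10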
# NTR1 ag confirm = confirmation of agonists of human NTR1 | NTR1-U2OS beta-arrestin-GFP translocation imaging | activation, % at 20 µM | shares compounds with NTR1 ag | hit rate 38% among 480;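 active means mean activation at 20 µM of at least 40%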
# Numbers stand for hits; n = inactive; x = not tested or not shown. Sampled rows, rich in hits. Any-hit rate of the full collection: about 2.5%.
SMILES,MC4R ag barr,MC4R antag cAMP,NTR1 ag,Granule exo inh,HGIII-sPLA2 inh,Bfl-1 A1 inh,NTR1 ag confirm
O=C(CCN1C(=O)/C(=C/c2ccc(F)cc2)SC1=S)Nc1cccnc1,n,n,n,n,n,n,x
O=C(NCC1CCN(C(=O)C(=O)c2cccs2)CC1)c1ccc2c(c1)OCO2,x,x,x,x,n,x,x
COc1ccc(N2CCN(c3nc(NCCc4ccc(OC)c(OC)c4)nc(OC)n3)CC2)cc1,n,n,44,n,n,n,n
COc1ccc(-c2sc3ccccc3c2-c2ccc(OCCN3CCCCC3)cc2)cc1,n,n,n,n,n,n,x
CN[C@H]1C[C@H]2c3[nH]c4c(-c5cccc(C)c5)cccc4c3CCN2C(=O)[C@H]1[C@H](C)O,x,x,x,x,n,x,x
CCN1C(=O)/C(=C/N(C(C)=O)c2ccccc2)N(c2ccccc2)C1=S,n,n,42,n,n,n,61
COc1ccc(O)c(-c2cc(-c3cccc(Br)c3)n[nH]2)c1,n,n,54.8,n,n,n,n
Cc1onc(-c2ccccc2)c1C(=O)NCc1ccc2c(c1)OCO2,n,n,n,n,n,n,x
Cc1coc2c1c(C)cc1oc(=O)c(CC(=O)N[C@@H](C)C(=O)O)c(C)c12,n,n,n,n,n,n,x
c1ccc(CN2CCC(Nc3nc(-c4ccccc4)nc4ccccc34)CC2)cc1,n,n,42.0,n,n,n,41.7
CC1(C)CC(=O)C(=Cc2cn(-c3ccccc3)nc2-c2ccccc2)C(=O)C1,n,n,71.1,55.9,n,n,65.4
Cn1c(-c2ccccc2)cc(=O)cc1-c1ccccc1,n,n,x,n,n,x,x
CC(C)(C)NC(=O)C(c1cccnc1)N(C(=O)c1cccs1)c1ccc(C(C)(C)C)cc1 (stereo not given),x,x,x,x,n,x,x
CCOC(=O)C1=C(CSc2nccn2C)NC(=O)NC1c1cc(C)ccc1C (stereo not given),n,n,n,n,n,n,x
CC(C)Oc1cccc(-c2n[nH]c(=S)n2N=Cc2ccc(OCc3ccccc3)cc2)c1,x,x,x,x,n,x,x
CCc1ccc(S(=O)(=O)/N=C2\C=C(Nc3ccc(O)cc3)C(=O)c3ccccc32)cc1,n,n,45,86,x,n,n
CCOc1ccc(C2CC(c3ccc(CC)cc3)n3nc(N)nc3N2)cc1 (stereo not given),n,n,n,n,n,n,x
Cc1[nH]c2ccccc2c1CC(=O)Nc1ccc(N(C)c2cccnc2)c(-c2cccc(Cl)c2)c1,x,x,x,x,n,x,x
CC1Cc2ccccc2N1C(=O)CCn1cccn1 (stereo not given),n,n,n,n,n,n,x
CC(C)NC(=O)CCn1nnc(-c2cccs2)n1,x,x,x,x,n,x,x
COC(=O)c1ccc2c(C3(c4c[nH]c5ccccc45)CCN(C(=O)OC(C)(C)C)CC3)c[nH]c2c1,x,x,x,x,n,x,x
O=[N+]([O-])c1cc(C(F)(F)F)ccc1NCCNC(=S)Nc1ccc(Cl)cc1,n,n,41.1,n,n,n,n
O=C1CC(N(CCc2ccccc2)C(=S)Nc2ccccc2)C(=O)N1c1ccc(Br)cc1 (stereo not given),n,n,60.2,n,n,n,n
CCOC(=O)c1c(NC(=S)Nc2cc([N+](=O)[O-])ccc2OC)sc2c1CCCCC2,x,x,n,x,x,n,x
Cc1cc2c3c(c1)C(C)(c1ccccc1)CC(C)(C)N3C(=O)C21C(C#N)=C(N)OC2=C1C(=O)CC(C)(C)C2 (stereo not given),n,n,40.4,n,n,n,41.9
CCCCCCCCn1c2c(c(=N)c3ccccc31)CCC2,n,n,61,n,n,x,50
Cc1ccc(-n2ncc3c(N4CCN(c5ccccc5)CC4)ncnc32)c(C)c1,n,n,61.9,n,n,n,60.9
O=C(Oc1ccc(Br)cc1C(=O)/C=C/c1ccccc1F)c1ccco1,n,n,54.7,n,n,n,40.3
CC(C)Cn1c(N)c(C(=O)CSc2cc(Cl)ccc2Cl)c(=O)n(C)c1=O,x,x,47.7,x,x,n,47.1
